Reference: ChEMBL document CHEMBL1124242, “Renin inhibitors. Dipeptide analogues of angiotensinogen utilizing a dihydroxyethylene transition-state mimic at the scissile bond to impart greater inhibitory potency” (J Med Chem, 1988)
Blank lines part the entries; values can stand above or below the compound they belong to. Where a SMILES comes first, the peptide text is derived from it. [ ]: non-standard residue; d: D form. The star is where a group is joined. 1Nal = N[C@@H](Cc1cccc2ccccc12)C(=O)O; Cha = N[C@@H](CC1CCCCC1)C(=O)O; Leu(ol) = CC(C)C[C@H](N)CO; Cbz = O=C(OCc1ccccc1)*; Boc = CC(C)(C)OC(=O)*

What was measured:
Renin [1] = target: T1, Renin (Homo sapiens, UniProt P00797); assay: (§1) In vitro inhibitory activity against renin at 10e-6 (M)
T1 sequence (P00797 whole entry): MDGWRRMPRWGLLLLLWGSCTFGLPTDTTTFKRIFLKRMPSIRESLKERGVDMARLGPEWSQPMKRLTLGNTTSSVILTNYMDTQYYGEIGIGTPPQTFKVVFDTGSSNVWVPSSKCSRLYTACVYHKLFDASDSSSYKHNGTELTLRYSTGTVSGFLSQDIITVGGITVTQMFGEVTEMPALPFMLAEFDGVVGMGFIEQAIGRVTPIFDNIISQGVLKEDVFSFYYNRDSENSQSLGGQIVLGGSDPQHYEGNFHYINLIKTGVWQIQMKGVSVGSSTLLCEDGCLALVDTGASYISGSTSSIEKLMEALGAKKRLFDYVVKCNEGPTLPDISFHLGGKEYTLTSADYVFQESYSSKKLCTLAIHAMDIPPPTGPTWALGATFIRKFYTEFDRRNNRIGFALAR

Renin (Homo sapiens) [2] = target: T2, Renin (Homo sapiens) (UniProt P00797); assay: as §1
T2 sequence (whole entry): T1 sequence (P00797 whole entry)

Cathepsin D (Bos taurus) = target: T3, Cathepsin D (Bos taurus) (UniProt P80209); assay: In vitro Inhibitory activity against Bovine cathepsin D 10e-5 (M); conditions: concentration not given here
T3 sequence (whole entry): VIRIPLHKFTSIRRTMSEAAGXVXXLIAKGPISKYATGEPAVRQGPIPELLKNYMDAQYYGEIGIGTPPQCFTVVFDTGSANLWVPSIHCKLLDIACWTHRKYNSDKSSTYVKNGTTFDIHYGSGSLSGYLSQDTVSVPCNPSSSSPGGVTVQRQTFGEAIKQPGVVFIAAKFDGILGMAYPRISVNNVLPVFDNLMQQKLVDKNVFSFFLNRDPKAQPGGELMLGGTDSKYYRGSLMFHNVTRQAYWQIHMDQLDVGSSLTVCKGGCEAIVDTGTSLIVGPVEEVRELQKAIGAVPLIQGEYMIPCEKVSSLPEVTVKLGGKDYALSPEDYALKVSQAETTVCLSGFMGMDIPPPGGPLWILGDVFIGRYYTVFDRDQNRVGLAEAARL
Summary of the method: (§2)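 Assayed against purified porcine pepsin or bovine cathepsin D by a method described previously. Results given as percent inhibition at 10^-5 M.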

[3] = target: T4, Gastricsin (Homo sapiens) (UniProt P20142); assay: In vitro Inhibitory activity against human Gastricsin at 10e-5 (M)
T4 sequence (whole entry): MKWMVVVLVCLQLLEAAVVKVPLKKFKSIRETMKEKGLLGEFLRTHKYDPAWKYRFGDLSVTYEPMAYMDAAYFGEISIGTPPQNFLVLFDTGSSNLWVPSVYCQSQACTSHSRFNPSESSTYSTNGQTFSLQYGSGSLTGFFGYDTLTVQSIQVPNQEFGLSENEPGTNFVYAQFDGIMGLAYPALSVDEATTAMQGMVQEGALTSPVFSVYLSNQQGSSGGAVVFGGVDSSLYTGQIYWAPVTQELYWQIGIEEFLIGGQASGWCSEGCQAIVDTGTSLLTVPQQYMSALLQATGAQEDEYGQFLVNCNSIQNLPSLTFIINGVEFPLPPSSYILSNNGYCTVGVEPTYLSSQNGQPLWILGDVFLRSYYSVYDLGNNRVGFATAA
Summary of the method: (§3)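 Human gastricsin and pepsin isolated from gastric juice by IRC-50 ion exchange with pH elution. Hemoglobin substrate; gastricsin run at pH 3.1, pepsin at pH 2.0. After trichloroacetic acid precipitation, supernatant absorbance read at 280 nm. Results given as percent inhibition at 10^-5 M.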

Pepsin A (Homo sapiens) = Pepsin A (Homo sapiens) (UniProt P0DJD9); assay: In vitro inhibitory activity against Human pepsin at 10e-5 M; summary of the method: as §3
Pepsin A (Homo sapiens), sequence (P0DJD9 63-388 limits assumed): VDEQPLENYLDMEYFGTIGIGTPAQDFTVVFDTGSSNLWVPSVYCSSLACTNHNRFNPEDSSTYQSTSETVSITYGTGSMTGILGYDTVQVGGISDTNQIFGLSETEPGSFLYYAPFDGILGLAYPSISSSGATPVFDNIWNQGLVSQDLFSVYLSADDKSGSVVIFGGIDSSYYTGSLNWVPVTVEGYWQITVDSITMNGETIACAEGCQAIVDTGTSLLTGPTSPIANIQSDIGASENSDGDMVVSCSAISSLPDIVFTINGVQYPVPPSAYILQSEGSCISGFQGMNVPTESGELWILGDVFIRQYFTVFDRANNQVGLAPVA

Renin [4] = target: T1, Renin; assay: In vitro inhibitory activity was tested against purified human renal renin
Renin (Homo sapiens) [5] = target: T2, Renin (Homo sapiens); assay: In vitro Inhibitory activity against Renin at 10e-9 (M)
Summary of the method: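 Purified human renin, procedure as reported earlier. Results given as percent inhibition at 10^-9 M.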

Pepsin A (Sus scrofa) = Pepsin A (Sus scrofa) (UniProt P00791); assay: In vitro Inhibitory activity against porcine Pepsin at 10e-5 (M); summary of the method: as §2
Pepsin A (Sus scrofa), sequence (P00791 60-385 limits assumed): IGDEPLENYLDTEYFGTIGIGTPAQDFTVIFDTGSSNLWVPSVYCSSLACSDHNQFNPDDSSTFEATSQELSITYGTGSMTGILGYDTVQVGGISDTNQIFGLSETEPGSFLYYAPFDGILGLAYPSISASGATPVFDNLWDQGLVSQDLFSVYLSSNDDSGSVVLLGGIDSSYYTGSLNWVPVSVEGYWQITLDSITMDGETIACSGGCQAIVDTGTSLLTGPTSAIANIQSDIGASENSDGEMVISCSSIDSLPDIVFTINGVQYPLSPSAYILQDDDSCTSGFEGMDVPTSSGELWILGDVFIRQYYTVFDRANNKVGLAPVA

Renin (Homo sapiens) [6] = target: T2, Renin (Homo sapiens); assay: In vitro inhibitory activity against renin at 10e-5 M
Renin [7] = target: T1, Renin; assay: In vitro inhibitory activity against renin at 10e-5 (M)
Renin [8] = target: T1, Renin; assay: In vitro inhibitory activity against renin at 10e-8(M)

- IC50 (Renin [1]): 3600 nM
- inhibition (Renin (Homo sapiens) [2]): 61%
Structure (SMILES): CC(C)C[C@@H](CO)NC(=O)[C@H](Cc1c[nH]cn1)NC(=O)[C@H](Cc1cccc2ccccc12)NC(=O)OCc1ccccc1 (Cbz-[1Nal]-His-[Leu(ol)])

- inhibition (Cathepsin D (Bos taurus)): 81%
- inhibition [3]: 0%
- inhibition (Pepsin A (Homo sapiens)): 25%
- IC50 (Renin [4]): 2.5 nM
- inhibition (Renin (Homo sapiens) [5]): 23%
- inhibition (Pepsin A (Sus scrofa)): 63%
Structure (SMILES): CC(C)C[C@H](NC(=O)OC(C)(C)C)C(=O)N[C@@H](CC(C)C)C(=O)N[C@@H](CC1CCCCC1)[C@@H](O)[C@@H](O)CC(C)C

- inhibition (Renin (Homo sapiens) [6]): 93%
- IC50 (Renin [7]): 450 nM
Structure (SMILES): C[C@H](NC(=O)[C@H](Cc1ccccc1)NC(=O)OC(C)(C)C)C(=O)N[C@H](C=O)CC1CCCCC1 (Boc-Phe-Ala-[Cha]-aldehyde)

- IC50 (Renin [8]): 80 nM
Structure (SMILES): CC(C)C[C@@H](C=O)NC(=O)[C@H](Cc1c[nH]cn1)NC(=O)[C@H](Cc1cccc2ccccc12)NC(=O)OCc1ccccc1 (Cbz-[1Nal]-His-Leu-aldehyde)
